Two molecules from ChEMBL document CHEMBL1146231, “Novel semisynthetic derivative of antibiotic Eremomycin active against drug-resistant gram-positive pathogens including Bacillus anthracis” (J Med Chem, 2007) can be followed below.

Each structure is given as a SMILES string. In brackets after ≈: the same amount, converted by molar mass. Activity calls are given as the source filed them.

The test system of experiment [1] is Bacillus anthracis. The experiment in a line: Antimicrobial activity against Bacillus anthracis HH105-5 isolate. Type of experiment: functional.
For experiment [2], the system named is Bacillus anthracis. Description: Antimicrobial activity against Bacillus anthracis HH105-6 isolate. The class given is functional.
The subject of experiment [3] is Bacillus anthracis. Description: Antimicrobial activity against Bacillus anthracis HH105-5R isolate. Type of experiment: functional.
Experiment [4] has as its system Bacillus anthracis. The experiment in a line: Antimicrobial activity against Bacillus anthracis HHT105-5R isolate. Type of experiment: functional.
Experiment [5] concerns Bacillus anthracis. The experiment in a line: Antimicrobial activity against Bacillus anthracis HH113-6R isolate. Type of experiment: functional.
Experiment [6] concerns Bacillus anthracis. Description: Protection against Bacillus anthracis challenged BALB/c mouse at 106 mg/kg, iv after 3 days. Type of experiment: functional, organism-based. More on the design: dose 106 mg/kg.
Experiment [7] concerns Mus musculus. Description: Survival of pulmonary anthrax BALB/c mouse model infected with Bacillus anthracis Ames at 30 mg/kg, sc after 6 days. Type of experiment: functional. As to conditions: 144 h, route subcutaneous.
The test system of experiment [8] is Mus musculus. The experiment in a line: Protection against pulmonary anthrax BALB/c mouse model infected with Bacillus anthracis at 135 mg/kg, po after 6 days. Conditions: 144 h. The class given is functional.
The test system of experiment [9] is Mus musculus. Description: Survival of BALB/c mouse pulmonary challenged with Bacillus anthracis at 114 mg/kg, po. Type of experiment: functional.
The test system of another experiment is Streptococcus pyogenes. Description: Antimicrobial activity against Streptococcus pyogenes Stpy_8668 isolate. The class given is functional.
For experiment [10], the system named is Bacillus anthracis. The experiment in a line: Antimicrobial activity against Bacillus anthracis Ames. Type of experiment: functional.
For experiment [11], the species on record is Mus musculus. The experiment in a line: Effect on survival of BALB/c mouse infected with Staphylococcus aureus PGO#172. The class given is functional. The procedure, abridged: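 Mice received a lethal dose of S. aureus PGO#172 (ATCC#29213) by intraperitoneal injection. They were treated with an iv bolus at 1, 5, 10, 25 or 50 mg/kg, in groups of five. Mortality was the endpoint, and ED50 was derived from the dose-response.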

The subject of experiment [12] is Mus musculus. The experiment in a line: Survival of pulmonary anthrax BALB/c mouse model infected with Bacillus anthracis Ames at 10 mg/kg, sc after 6 days. Type of experiment: functional. Conditions: 144 h, route subcutaneous.
Experiment [13] has as its system Mus musculus. Description: Survival of pulmonary anthrax BALB/c mouse model infected with Bacillus anthracis Ames at 100 mg/kg, sc after 6 days. As to conditions: 144 h, route subcutaneous. The class given is functional.
Experiment [14] concerns Mus musculus. Description: Survival of pulmonary anthrax BALB/c mouse model infected with Bacillus anthracis Ames at 30 mg/kg, sc twice daily for 6 days. Type of experiment: functional. Conditions: 144 h, route subcutaneous.
Experiment [15] concerns Mus musculus. The experiment in a line: Survival of BALB/c mouse pulmonary challenged with Bacillus anthracis at 10 mg/kg. Type of experiment: functional.
The test system of experiment [16] is Mus musculus. The experiment in a line: Survival of BALB/c mouse pulmonary challenged with Bacillus anthracis at 3 mg/kg. The class given is functional.
The test system of experiment [17] is Mus musculus. The experiment in a line: Survival of BALB/c mouse pulmonary challenged with Bacillus anthracis at 1 mg/kg. Type of experiment: functional.
The subject of experiment [18] is Mus musculus. Description: Survival of BALB/c mouse pulmonary challenged with Bacillus anthracis at 0.3 mg/kg. Type of experiment: functional.
In experiment [19] the test system is Staphylococcus haemolyticus. The experiment in a line: Antimicrobial activity against Staphylococcus haemolyticus 602 isolate. The class given is functional. The procedure, abridged: (§1)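 MICs were run by broth microdilution as recommended by NCCLS, in cation-adjusted Mueller-Hinton broth. Compound was serially diluted 2-fold, over a final range of 64 to 0.03 µg/mL after inoculation.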

The subject of experiment [20] is Staphylococcus epidermidis. The experiment in a line: Antimicrobial activity against Staphylococcus epidermidis 533 isolate. The class given is functional. The essentials:
as §1

Experiment [21] relates to Staphylococcus aureus. The experiment in a line: Antimicrobial activity against glycopeptide intermediate resistant Staphylococcus aureus 3793 isolate. The class given is functional. The essentials:
as §1

Experiment [22] deals with Staphylococcus aureus. The experiment in a line: Antimicrobial activity against glycopeptide intermediate resistant Staphylococcus aureus 3798 isolate. The class given is functional. The essentials: as §1
Experiment [23] relates to Enterococcus faecium. The experiment in a line: Antimicrobial activity against vancomycin-susceptible Enterococcus faecium 568 isolate. The class given is functional. The procedure, abridged: as §1
Experiment [24] relates to Enterococcus faecalis. Description: Antimicrobial activity against vancomycin-susceptible Enterococcus faecalis 559 isolate. Type of experiment: functional. The procedure, abridged: as §1
Experiment [25] relates to Enterococcus faecium. The experiment in a line: Antimicrobial activity against vancomycin-resistant Enterococcus faecium 569 isolate. The class given is functional. The essentials: as §1
Experiment [26] has as its system Enterococcus faecalis. The experiment in a line: Antimicrobial activity against vancomycin-resistant Enterococcus faecalis 560 isolate. The class given is functional. The procedure, abridged: as §1
Experiment [27] deals with Staphylococcus aureus. Description: Antimicrobial activity against methicillin-resistant Staphylococcus aureus Stau_29213 isolate. Type of experiment: functional. The essentials:
as §1

The test system of experiment [28] is Staphylococcus aureus. Description: Antimicrobial activity against methicillin-resistant Staphylococcus Stau_33591 isolate. The class given is functional. The procedure, abridged: as §1
Experiment [29] concerns Staphylococcus aureus. The experiment in a line: Antimicrobial activity against methicillin-resistant Staphylococcus aureus Stau_b11386 isolate. The class given is functional. The procedure, abridged:
as §1

In experiment [30] the test system is Staphylococcus aureus. Description: Antimicrobial activity against methicillin-resistant Staphylococcus aureus Stau_Mu50-HIP5406 isolate. Type of experiment: functional. The essentials: as §1
Experiment [31] concerns Staphylococcus aureus. The experiment in a line: Antimicrobial activity against methicillin-resistant Staphylococcus aureus Stau_HIP5827 isolate. Type of experiment: functional. The procedure, abridged: as §1
Experiment [32] deals with Enterococcus faecalis. Description: Antimicrobial activity against vancomycin-susceptible Enterococcus faecalis Enfa_29212 isolate. The class given is functional. The procedure, abridged:
as §1

Experiment [33] has as its system Enterococcus faecalis. Description: Antimicrobial activity against vancomycin-resistant Enterococcus faecalis Enfa_t29862 isolate. Type of experiment: functional. The procedure, abridged: as §1
In experiment [34] the test system is Enterococcus faecalis. The experiment in a line: Antimicrobial activity against vancomycin-resistant Enterococcus faecalis Enfa_vre-2 isolate. The class given is functional. The procedure, abridged: as §1
A further experiment relates to Escherichia coli. Description: Antimicrobial activity against Escherichia coli Esco_25922 isolate. The class given is functional.

As for `O=C(O)c1cn(C2CC2)c2cc(N3CCNCC3)c(F)cc2c1=O` [CIPROFLOXACIN], the minimum inhibitory concentration (MIC) in the experiment with Bacillus anthracis [1] came out at 8 mg/L (≈ 24.1 µM); in the experiment with Bacillus anthracis [2], 32 mg/L (≈ 96.6 µM); in the experiment with Bacillus anthracis [3], 4 mg/L (≈ 12.1 µM); against Bacillus anthracis [4] it was 8 mg/L (≈ 24.1 µM); in the experiment with Bacillus anthracis [5], 4 mg/L (≈ 12.1 µM). Moreover, in the experiment with Bacillus anthracis [6], the outcome was Active. The survival at 30 mg/kg in the experiment with Mus musculus [7] came to 75%. For the same molecule, the survival at 135 mg/kg with Mus musculus [8] worked out at 75%. For the same molecule, the survival at 114 mg/kg in the experiment with Mus musculus [9] amounted to 87.5%.
With `CN[C@H](CC(C)C)C(=O)N[C@H]1C(=O)N[C@@H](CC(N)=O)C(=O)N[C@H]2C(=O)N[C@H]3C(=O)N[C@H](C(=O)N[C@H](C(=O)NC45CC6CC(CC(C6)C4)C5)c4cc(O)cc(O)c4-c4cc3ccc4O)[C@H](O[C@@H]3C[C@@](C)(N)[C@H](O)[C@@H](C)O3)c3ccc(cc3)Oc3cc2cc(c3O[C@H]2O[C@@H](CO)[C@H](O)[C@@H](O)[C@@H]2O[C@H]2C[C@](C)(N)[C@@H](O)[C@H](C)O2)Oc2ccc(cc2Cl)[C@H]1O`, the minimal inhibitory concentration (MIC) turned out to be 0.2 mg/L (≈ 0.118 µM) in the experiment on Streptococcus pyogenes; 0.5 mg/L (≈ 0.296 µM) in the experiment on Bacillus anthracis [10]; 0.5 mg/L (≈ 0.296 µM) against Bacillus anthracis [1]; 0.5 mg/L (≈ 0.296 µM) with Bacillus anthracis [2]; 0.25 mg/L (≈ 0.148 µM) against Bacillus anthracis [3]; 0.25 mg/L (≈ 0.148 µM) in the experiment on Bacillus anthracis [4]. The MIC against Bacillus anthracis [5] amounted to 0.5 mg/L (≈ 0.296 µM); in [19], 0.25 mg/L (≈ 0.148 µM); in [20] it was 0.25 mg/L (≈ 0.148 µM); in the experiment with Staphylococcus aureus [21], 1 mg/L (≈ 0.591 µM); in the experiment with Staphylococcus aureus [22], 2 mg/L (≈ 1.18 µM); against Enterococcus faecium [23], 0.5 mg/L (≈ 0.296 µM). The MIC in the experiment with Enterococcus faecalis [24] stood at 0.5 mg/L (≈ 0.296 µM); in the experiment on Enterococcus faecium [25] it was 4 mg/L (≈ 2.37 µM); against Enterococcus faecalis [26] it was 8 mg/L (≈ 4.73 µM); in the experiment on Staphylococcus aureus [27], 0.78 mg/L (≈ 0.461 µM); against Staphylococcus aureus [28], 0.78 mg/L (≈ 0.461 µM); against Staphylococcus aureus [29], 0.78 mg/L (≈ 0.461 µM). For the same molecule, the MIC was 0.4 mg/L (≈ 0.237 µM) in the experiment on Staphylococcus aureus [30]; 1.56 mg/L (≈ 0.922 µM) against Staphylococcus aureus [31]; 0.4 mg/L (≈ 0.237 µM) with Enterococcus faecalis [32]; 6.25 mg/L (≈ 3.7 µM) with Enterococcus faecalis [33]; 12.5 mg/L (≈ 7.39 µM) in the experiment with Enterococcus faecalis [34]; more than 50 mg/L against Escherichia coli. The same molecule displayed an ED50 in the experiment filed under Mus musculus [11] of 20.4 mg/kg. The survival at 10 mg/kg was found to be 88% in the experiment on Mus musculus [12] and 85.7% in the experiment with Mus musculus [15]. Besides, the survival at 30 mg/kg was 88% with Mus musculus [7] and 86% in the experiment with Mus musculus [14]. The same molecule showed a survival at 100 mg/kg in the experiment on Mus musculus [13] of 100%. In the experiment with Mus musculus [16], this molecule registered a survival at 3 mg/kg of 62.5%. The survival at 1 mg/kg in the experiment with Mus musculus [17] was 50%. In the experiment on Mus musculus [18], this molecule came in with a survival at 0.3 mg/kg of 12.5%.

One may read the MIC as the smallest concentration in the dilution series that meets the test's criterion for growth inhibition. Lower therefore signals inhibition by little substance. Broadly, the ED50 is the midpoint of the dose-response relation. A high value points to a need for a large dose.
